Screening results (PubChem BioAssay)
TNAP act mid DEA: human TNAP activation, intermediate phosphate acceptor | P05186 | purified TNAP, CDP-star luminescence, 100 mM DEA, 30 min; active compounds read high; scale: 0 levamisole-inhibited, 1 vehicle-only enzyme | activation factor at 20 µM | 64,000 tested, under 10 active | AID 813;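 active = activation factor of at least 2 at 20 µM, relative to controls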
MT1-MMP txn act: activates MT1-MMP transcription; HT1080 MT1-MMP promoter luciferase reporter, luminescence, overnight; active compounds read high; activation factor at 10 µM; 86,000 tested, 0.16% active; AID 750;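 active = activation factor of at least 2 for MT1-MMP transcription at 10 µM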
E coli RNAP: Escherichia coli RNA polymerase inhibition. E. coli RNA polymerase, fluorescence transcription assay. AID 559. inhibition, %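 (tested at 10 µM)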. P0A8V2. 62,000 tested, 0.2% active; in the data active = inhibition above about 20%;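 note: 0% = enzyme without compound and 100% = no enzyme blank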
RORa activator: activators of human nuclear receptor RORA; P35398; CHO-K1 Gal4-RORA LBD luciferase reporter, luminescence; percent increase over mock-subtracted basal signal; activation, % at 10 µM; 65,000 tested, 1.5% active; AID 560;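 active = activation above the mean of all tested compounds plus 3 SD, cut at about 49% in these data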;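 note: 0% = DMSO-treated RORA cells and 100% = added signal equal to DMSO minus mock-transfected cells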
SF1 activator: activates the human nuclear receptor SF-1; Q13285; CHO-K1 Gal4-SF-1 LBD luciferase reporter; % increase over DMSO SF-1-specific signal; activation, % at 10 µM; 65,000 tested, 1.9% active;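 active = activation above the mean activation of all tested compounds plus 3 SD, cut at about 50% in these data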
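Test system: transient Gal4-SF-1 LBD reporter, CHO-K1; Amount: 4,000 CHO-K1 cells per well; Doses: 10 µM only; Timing: compound exposure 20 h at 37 °C; Signal: luciferase light emission; Read-out basis: percent activation relative to DMSO median and mock-transfected background; Control set: DMSO negative control and −SF1 background wells; Replicates: one test per compound.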
AP ELISA ortho: orthogonal test for alternative complement pathway inhibitors | Human serum alternative complement pathway, LPS-coated ELISA, C3 deposition; tested in compound mixtures | inhibition, % at 5 µM | 62,000 tested, 0.08% active;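 active = inhibition above 30% in each of the two pooled mixtures holding the compound, so the lower value exceeds 30%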;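 note: 0% = serum in Mg-EGTA without compound and 100% = EDTA serum blank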
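Test system: human serum complement alternative pathway, C3 deposition onto LPS / Medium: Mg2+-EGTA GVB++ buffer containing human serum at 1:15 dilution / Probe or stimulus: Plate-bound LPS / Times: 1 h at 37 °C / Signal: ELISA with HRP anti-human C3 antibody, TMB substrate, absorbance 450 nm / Measure: percent inhibition / Repeats: two pool placements per compound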
The depositor's hits bear a star; x = no result given. Hits are enriched below; roughly 2.2% of the tested compounds scored in any of these assays.

SMILES | TNAP act mid DEA | MT1-MMP txn act | E coli RNAP | RORa activator | SF1 activator | AP ELISA ortho
O=C(Cc1ccccc1)N1CCN(Cc2c[nH]c3ccccc23)CC1 | 0.9 | 1.1 | -10 | -25 | -1 | 42*
O=C(NC1(C(F)(F)F)Oc2ccc(Cl)cc2O1)N1CCC2(CC1)OCCO2 (centres undefined) | 0.9 | x | 22* | 12 | -7 | 14
CCCCn1c(O)c(C(C)=NCCCN(C)C)c(=O)[nH]c1=O | 0.9 | 1 | -4 | 4 | 25 | -14
O=C(NC1(C(F)(F)F)Oc2ccccc2O1)N1CCC2(CC1)OCCO2 | x | 1 | x | 2 | 8 | x
Cc1ccc(-n2c(O)c(C=Nc3ccccc3N)c(=O)[nH]c2=O)cc1C | 1 | 1.1 | 4 | 55* | 46 | 3
CCC(=NCCCN(CC)CC)c1c(O)n(-c2ccccc2)c(=O)[nH]c1=O | 0.9 | 1.1 | 5 | -17 | -10 | 36*
CCCc1cc2c(n1Cc1cccc(Cl)c1)C(C)C1CN(C(=O)c3ccccc3)C(C)(C(=O)OC)C21 (centres undefined) | x | 1 | x | x | x | x
CCCCn1c(O)c(C(CC)=NCCCN(C)C)c(=O)[nH]c1=O | 0.8 | 1.1 | 21* | 1 | -7 | -7
COC(=O)[C@@H]1C[C@@]2(O)[C@@H](O)[C@@H](O)[C@@H](O)C[C@H]2N1Cc1cccnc1 | x | 1 | x | x | x | x
c1ccc2cc3cc4ccccc4cc3cc2c1 | x | 1.8 | x | x | x | x
